Measurements published in ChEMBL document CHEMBL2069274, “Novel 3-nitro-1H-1,2,4-triazole-based amides and sulfonamides as potential antitrypanosomal agents” (J Med Chem, 2012).
Active and inactive are the calls of the source. No cut-off for these calls is given here.

Key:
[1] = system: Trypanosoma brucei rhodesiense; experiment: Antitrypanosomal activity against Trypanosoma brucei rhodesiense STIB 900 trypomastigotes; assay type: functional, organism-based
Procedure, shortened: (§1)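 96-well format screens: bloodstream-form T. b. rhodesiense trypomastigotes, T. cruzi amastigotes within infected L6 rat skeletal myoblasts, axenically grown L. donovani amastigotes, and uninfected L6 cells for cytotoxicity. IC50 (μM) obtained by linear regression from sigmoidal dose–inhibition curves.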

Trypanosoma cruzi [2] = experiment: Antitrypanosomal activity against Trypanosoma cruzi Tulahuen C4 amastigotes; assay type: functional, organism-based; procedure, shortened: as §1
Leishmania donovani = experiment: Antileishmanial activity against Leishmania donovani MHOM-ET67/L82 amastigotes; assay type: functional, organism-based; procedure, shortened: as §1
L6 = experiment: Cytotoxicity against rat L6 cells; assay type: cell-based; procedure, shortened: as §1
Trypanosoma cruzi [3] = experiment: Ratio of benznidazole IC50 to compound IC50 for Trypanosoma cruzi Tulahuen C4 amastigotes; assay type: functional
[4] = Selectivity index, ratio of IC50 for rat L6 cells to IC50 for Trypanosoma cruzi Tulahuen C4 amastigotes
[5] = Selectivity index, ratio of IC50 for rat L6 cells to IC50 for Trypanosoma brucei rhodesiense STIB900 trypomastigotes
[6] = system: Trypanosoma brucei brucei; experiment: Antitrypanosomal activity against bloodstream form of Trypanosoma brucei brucei Lister 427 clone 221a; assay type: functional, organism-based
Procedure, shortened: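 Bloodstream-form parasites seeded at 1 × 10^3 per ml in growth medium with a range of compound concentrations; where required, TbNTR expression induced with tetracycline (1 μg/mL). Incubation 3 days at 37 °C, then Alamar blue added for a further 16 h. Cell density read and IC50 determined.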

[7] = system: Trypanosoma brucei brucei; experiment: Activity of Trypanosoma brucei brucei recombinant Type I nitroreductase assessed as oxidised NADH level by spectrophotometric analysis
Procedure, shortened: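 His-tagged recombinant TbNTR, purified, assayed spectrophotometrically at 340 nm with nitrotriazole substrate (100 μM) and NADH (100 μM); activity expressed as nmol NADH oxidized min−1 mg−1 enzyme.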

[8] = system: Trypanosoma brucei brucei; experiment: Antitrypanosomal activity against bloodstream form of Trypanosoma brucei brucei Lister 427 clone 221a overexpressing tet-inducible NTR in absence of tetracycline after 3 days; conditions: 72 h
[9] = system: Trypanosoma brucei brucei; experiment: Antitrypanosomal activity against bloodstream form of Trypanosoma brucei brucei Lister 427 clone 221a overexpressing tet-inducible NTR in presence of tetracycline after 3 days; conditions: 72 h
[10] = system: Trypanosoma brucei brucei; experiment: Selectivity ratio of IC50 for Trypanosoma brucei brucei Lister 427 clone 221a overexpressing tet-inducible NTR in absence of tetracycline to IC50 for Trypanosoma brucei brucei overexpressing tet-inducible NTR in presence of tetracyclin
[11] = target: Trypanothione reductase (Trypanosoma brucei brucei) (UniProt P39051); experiment: Inhibition of Trypanosoma brucei brucei trypanothione reductase at <100 uM
Trypanothione reductase (Trypanosoma brucei brucei), sequence (P39051 whole entry, looked up): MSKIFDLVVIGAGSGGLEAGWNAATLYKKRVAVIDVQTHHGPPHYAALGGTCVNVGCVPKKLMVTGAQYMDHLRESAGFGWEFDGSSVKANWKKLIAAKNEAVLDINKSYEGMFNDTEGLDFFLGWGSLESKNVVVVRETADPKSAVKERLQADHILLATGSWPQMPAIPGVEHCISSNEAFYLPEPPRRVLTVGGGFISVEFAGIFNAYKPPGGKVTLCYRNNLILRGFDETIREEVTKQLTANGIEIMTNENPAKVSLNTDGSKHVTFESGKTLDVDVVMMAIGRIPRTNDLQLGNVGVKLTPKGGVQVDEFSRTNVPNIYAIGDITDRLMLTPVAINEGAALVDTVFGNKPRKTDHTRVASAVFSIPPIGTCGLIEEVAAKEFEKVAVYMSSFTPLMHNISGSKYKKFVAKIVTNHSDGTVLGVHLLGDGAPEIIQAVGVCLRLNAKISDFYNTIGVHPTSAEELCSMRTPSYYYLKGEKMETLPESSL

SMILES	IC50 [1] [µM]	IC50 (Trypanosoma cruzi [2]) [µM]	IC50 (Leishmania donovani) [µM]	IC50 (L6) [µM]	Ratio IC50 (Trypanosoma cruzi [3])	selectivity ratio [4]	selectivity ratio [5]	IC50 [6] [µM]	Activity [7]	IC50 [8] [µM]	IC50 [9] [µM]	Ratio IC50 [10]	inhibition [11]
O=[N+]([O-])c1ncn(CCCCNS(=O)(=O)c2ccc(C(F)(F)F)cc2)n1	0.354	0.71	7.79	84.9	2.2	120	240						
O=C(NCCCn1cnc([N+](=O)[O-])n1)c1cnc2ccccc2n1	34.9	0.807	62.7	> 306	1.9	> 379		> 10					
O=C(NCCCn1cnc([N+](=O)[O-])n1)c1ccc(C(F)(F)F)nc1	3.55	3.46	96.5	> 291	0.5	> 84		7.9					
O=[N+]([O-])c1ncn(CCNS(=O)(=O)c2ccc(C(F)(F)F)cc2)n1	2.79	0.803	32.4	200	1.9	248		> 10	Active				
O=C(NCCCn1cnc([N+](=O)[O-])n1)c1ccc(-c2ccccc2)cc1	0.587	0.043	8.37	117	36.3	2780	199	0.3		0.28	0.05	6	
O=[N+]([O-])c1ncn(CCCNS(=O)(=O)c2cccc3cccnc23)n1	6.52	0.4	32.9	208	3.9	519		> 10					
CC1CS(=O)(=O)CCN1/N=C/c1ccc([N+](=O)[O-])o1 (configuration not stated) [NIFURTIMOX]									Active			13	
Cc1ccc(S(=O)(=O)NCCCn2cnc([N+](=O)[O-])n2)cc1	2.54	0.412	38.1	> 308	3.8	> 747	> 121	4		5.63	0.24	23	
O=[N+]([O-])c1ncn(CCCNS(=O)(=O)c2ccc(-c3ccccc3)cc2)n1	1.05	0.028	7.54	50	55.8	1760		0.5		0.44	0.07	6	
O=C(Cn1cnc([N+](=O)[O-])n1)N1CCC(Cc2ccccc2)CC1	3.4	0.307	51.4	144	5.1	468		> 10					inactive
O=C(NCCn1cnc([N+](=O)[O-])n1)c1ccc(OC(F)(F)F)cc1	1.99	0.73	29.2	> 261	2.1	> 357	> 131						
O=C(NCCCn1cnc([N+](=O)[O-])n1)Nc1cc(C(F)(F)F)cc(C(F)(F)F)c1	6.03	0.734	11.4	24.2	2.1	33	4	1		0.81	0.18	5	
O=C(Cn1cnc([N+](=O)[O-])n1)NCc1ccc(C(F)(F)F)cc1	6.47	0.97	10.4	129	1.6	133		8.5					inactive
O=C(NCCCCn1cnc([N+](=O)[O-])n1)c1ccc(OC(F)(F)F)cc1	1.39	0.113	13	> 268	13.8	> 2380	> 193	3.6		1.05	0.1	11	inactive
O=C(NCCCn1ccnc1[N+](=O)[O-])c1ccc(C(F)(F)F)cc1	21.4	6.05	13.8	177	0.3	29							
O=[N+]([O-])c1ncn(CCNS(=O)(=O)Cc2ccccc2)n1	8.39	6.46	113	> 322	0.2	> 48	> 38.3						

SMILES	IC50 [1] [µM]	IC50 (Trypanosoma cruzi [2]) [µM]	IC50 (Leishmania donovani) [µM]	IC50 (L6) [µM]	Ratio IC50 (Trypanosoma cruzi [3])	selectivity ratio [4]	selectivity ratio [5]	IC50 [6] [µM]	Activity [7]	IC50 [8] [µM]	IC50 [9] [µM]	Ratio IC50 [10]	inhibition [11]
Cn1ccnc1S(=O)(=O)NCCCn1cnc([N+](=O)[O-])n1	21.9	20.6	223	> 318	0.1	> 15	> 14.5						
O=C(NCCCn1cnc([N+](=O)[O-])n1)c1cc(C(F)(F)F)cc(C(F)(F)F)c1	16.4	0.642	12.3	187	2.4	291	11.4	> 10					
O=C(NCCCCn1cnc([N+](=O)[O-])n1)c1ccc(C(F)(F)F)cc1	0.501	0.176	7.93	104	8.9	591	208	0.9	Active	1.3	0.13	10	
O=C(NCCCn1ccnc1[N+](=O)[O-])c1ccc(OC(F)(F)F)cc1	46.6	3.71	36	274	0.4	74							
O=C(NCCCn1cnc([N+](=O)[O-])n1)c1cccc(C(F)(F)F)c1	3.76	0.353	37.3	> 292	4.4	> 826		> 10					
O=C(Cn1cnc([N+](=O)[O-])n1)NCc1ccccc1	9.96	3.38	28.1	345	0.5	102		> 10	Active				
O=C(Cn1ccnc1[N+](=O)[O-])NCc1ccccc1 [BENZNIDAZOLE]		1.56								21.8	2.2	10	
Nc1nc(N)nc(Nc2ccc([As]3SCC(CO)S3)cc2)n1 (configuration not stated) [MELARSOPROL]										0.0034	0.0034	1	
O=[N+]([O-])c1ncn(CCNS(=O)(=O)c2cc(C(F)(F)F)cc(C(F)(F)F)c2)n1	36.7	1.68	33.3	111	0.9	66.2	3	7.9					
O=[N+]([O-])c1nccn1CCCNS(=O)(=O)c1ccc(C(F)(F)F)cc1	27.5	1.66	15.6	176	0.9	106							inactive
O=[N+]([O-])c1ncn(CCCNS(=O)(=O)c2cc(C(F)(F)F)ccc2C(F)(F)F)n1	10.3	0.644	46.1	115	2.4	178		> 10					
O=[N+]([O-])c1ncn(CCCNS(=O)(=O)Cc2ccccc2)n1	6.49	2.24	79.4	> 308	0.7	> 138	> 47.4						
COc1cc([C@@H]2c3cc4c(cc3[C@H](O)[C@H]3COC(=O)[C@H]23)OCO4)cc(OC)c1OC [PODOFILOX]				0.022									
O=C(NCCCCn1cnc([N+](=O)[O-])n1)c1ccc2ccccc2n1	4	0.132	13.4	91.5	11.8	691		> 10	Active				
Cn1ccnc1S(=O)(=O)NCCn1cnc([N+](=O)[O-])n1	35.9	83.4	> 332	> 332	0	> 4	> 9.3						
O=[N+]([O-])c1ncn(CCCNS(=O)(=O)c2cc(C(F)(F)F)cc(C(F)(F)F)c2)n1	11.3	0.322	20.7	109	4.9	338	9.6	6.6					
